ChEMBL document CHEMBL4480450, “Cytotoxic Germacrane-Type Sesquiterpene Lactones from the Whole Plant of Carpesium lipskyi” (J Nat Prod, 2019)

Legend:
[1] = tested on: A549; experiment: Cytotoxicity against human A549 cells after 72 hrs by CCK8 assay; assay type: functional, cell-based; settings: A549, 72 h
Procedure, shortened: (§1)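 Cells seeded in 96-well plates and left overnight at 37 °C in humidified 5% CO2. Serial dilutions of the compounds added, then 72 h further incubation. CCK-8 reagent added for the last 4 h and absorbance read at 450 nm.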

[2] = tested on: HL-60; experiment: Cytotoxicity against human HL60 cells after 72 hrs by CCK8 assay; assay type: functional, cell-based; settings: HL-60, 72 h; procedure, shortened: as §1

C=C1C(=O)O[C@H]2[C@H]1[C@H](OC(=O)/C(C)=C\C)C(=O)[C@H](C)CCC[C@](C)(O)[C@@H]2OC(=O)C(C)C
IC50 [1]: 4.7 µM
IC50 [2]: 3 µM

C=C1C(=O)O[C@H]2[C@H]1[C@H](OC(=O)C(C)C)C(=O)[C@H](C)CCC[C@](C)(O)[C@@H]2OC(=O)C(C)C
IC50 [1]: 5.2 µM
IC50 [2]: 5 µM

C=C1C(=O)O[C@@H]2[C@@H]1[C@H](O)[C@@H](OC(=O)C(C)C)[C@@H](C)CCC(=O)[C@](C)(O)[C@H]2OC(=O)C(C)C
IC50 [1]: 4 µM
IC50 [2]: 5.9 µM

C=C1C(=O)O[C@H]2[C@@H]1[C@@H](OC(=O)CC(C)C)[C@@]1(O)O[C@H](CC[C@H]1C)[C@](C)(O)[C@@H]2OC(=O)C(C)CC (stereo not given in full)
IC50 [1]: 6.7 µM
IC50 [2]: 5.6 µM

C=C1C(=O)O[C@H]2[C@@H]1[C@@H](OC(=O)CC(C)C)[C@@]1(O)O[C@H](CC[C@H]1C)[C@](C)(O)[C@@H]2OC(=O)C(C)C
IC50 [1]: 10.3 µM
IC50 [2]: 6.2 µM

C=C1C(=O)O[C@H]2[C@@H]1[C@H](OC(=O)CC(C)C)C(=O)[C@H](C)C[C@H]1O[C@@H]1[C@](C)(O)[C@@H]2OC(=O)C(C)C
IC50 [1]: > 10 µM
IC50 [2]: 2.8 µM

C=C1C(=O)O[C@H]2[C@H]1[C@@H](O)[C@H](OC(=O)CC(C)C)[C@H](C)CCC(=O)[C@](C)(O)[C@@H]2OC(=O)C(C)C (relative stereo)
IC50 [1]: 6.2 µM
IC50 [2]: 5.5 µM

COc1cccc2c1C(=O)c1c(O)c3c(c(O)c1C2=O)C[C@@](O)(C(=O)CO)C[C@@H]3O[C@H]1C[C@H](N)[C@H](O)[C@H](C)O1 [DOXORUBICIN]
IC50 [1]: 0.4 µM
